Laboratory results taken from the array DNA melting data of Ke et al. (doi:10.1101/2024.01.08.574731).

What was measured:
[1] = folding enthalpy; higher = less favourable; fluorescence melt of hairpins on a sequencing array, two-state fit; details: sodium 0.088 M
In short: (§1)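 Bootstrapped two-state fits yielded melting temperature and folding enthalpy for library hairpins. Cy3 fluorescence, with annealed Cy3 and quencher oligos, was imaged on a sequenced MiSeq flow cell in 50 mM Na-HEPES pH 8.0, 25 mM NaCl in 2.5 °C steps up to 60 °C, and normalised to pre-quench Cy3 and to control constructs. Four replicates were combined by inverse variance, and fitted temperatures were raised by 9.35 °C to match UV melts.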

[2] = melting temperature; fluorescence melt of hairpins on a sequencing array, two-state fit, raised by 9.35 °C to match UV melts; details: sodium 0.088 M
In short: as §1

Sequence	folding enthalpy [1] [kcal/mol]	Tm [2] [°C]
GATTTACGAAAGTATATC (((.(((....))).)))	-24.2	35.6
GGCTATGGAAACATGGTC (.(.(((....))).).)	-23.9	35.7
GCGTTGGGAAACCAGCGC (((.(((....))).)))	-45.2	58.3
GAGTAGCGAAAGCTGCTC (((.(((....))).)))	-36.6	60.1
GCTGGGCGAAAGCTTAGC (((..((....))..)))	-23	50.5
GGCGCAGGAAACCACGCC ((((..(....)..))))	-35.3	47.3
GTGTTACGAAAGTATCAC (((.(((....))).)))	-30.7	46.8
GGATGCGAAAGCAACTCC ((((((....)))..)))	-11.9	41.8
GCCTTCCGAAAGGAGGGC (((.(((....))).)))	-37	62.2
GGAGAGCCGAAAGGCTCC (((..(((....))))))	-6.93	43.3
GCCTGACCGAAAGGTGGC (((..(((....))))))	-23.4	51.2
GCGGTCCTCCGC ((((....))))	-28	58.5
GCAGAGCGAAAGCTGTGC (((.(((....))).)))	-44.2	59
GACACGCCGAAAGGCGTC (((..(((....))))))	-6.56	33.8
GCTCAAACGAAAGTTAGC (((..(((....))))))	-22.6	29.4
GACTGGCCGAAAGGCGTC (((..(((....))))))	-11.8	50.8
GCCCCGCGAAAGCGAAGC ((..(((....)))..))	-8.06	39.2
GTCTAAGGAAACCTAGAC (((((.(....).)))))	-25.8	34.3
GTGAGAGCGAAAGCTCAC (((..(((....))))))	-14.5	48.6

Sequence	folding enthalpy [1] [kcal/mol]	Tm [2] [°C]
CGGCCGGAAACGGGGCCG ((((((....)))..)))	-39.4	59.1
GCTTCGCGAAAGCAAAGC ((((.((....)).))))	-23.8	57.3
GTAGTACGAAAGTAATAC (((.(((....))).)))	-28.9	43.2
GCAACCGAAAGGTAGTGC ((((((....)))..)))	-20.1	41.2
GTGCACGAAAGTGTCCAC ((((((....)))..)))	-10.8	34.8
GATCCACGACTGGATC ((((((....))))))	-31.4	48.8
ATACTGAAAAGTAT (((((....)))))	-12.3	30.6
GTATGCGAAAGCAACTAC ((((((....)))..)))	-11.6	36.2
GCATGGCGAAAGCGATGC ((((.((....)).))))	-22	64.2
GAGGTACCGAAAGGTCTC (((..(((....))))))	-17.5	31.4
GATCCAAGGTGGATC ((((((...))))))	-32.6	51.1
GATCGGGGGCCGATC ((((((...))))))	-40.8	54.9
GTGTGAGGAAACCCACAC (((((.(....).)))))	-31.7	48.3
GCCATAGAAATATGGC ((((((....))))))	-36.4	53.5
GTCGACGAAAGTCATGAC ((((((....)))..)))	-15.6	40.7
GCGCATGGAAACATACGC (((.(((....))).)))	-40.6	49.5
GCGTTTGGAAACAAATGC ((.((((....)))).))	-47.9	51.7
GAATCCGAAAGGAGATTC ((((((....)))..)))	-18.7	36.4
GAGAGCGAAAGCTTCTC ((((((....))).)))	-21.9	48
